Test results taken from ChEMBL document CHEMBL1121743, “Synthesis and antibacterial activity of 1-(arylamino)-1H-pyrroles and 4-(1H-pyrrol-1-ylimino)-2,5-cyclohexadienes” (1981).
Values after ≈ are worked out from the molar mass of the structure shown. Active and inactive are the calls of the source. The rule behind the calls is not given here.

Experiments:
[1] = system: Mus musculus; assay: Antitubercular activity (6.25 mg/kg) in the 31-day murine mice model; NA=Not active; type: functional, organism-based
Procedure, shortened: (§1)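 Female Swiss mice (14–16 g), 10 per treated group and 20 infected controls, were infected i.v. with 0.1 mL of a 2 mg/mL M. tuberculosis H37Rv suspension. Oral dosing was in 0.5 mL 1.0% gum tragacanth, starting day 3 post-infection, twice daily, 5 days/week for 4 weeks. Percent survival was recorded at day 31; active meant survival consistently >80%.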

[2] = system: Mus musculus; assay: Antitubercular activity (12.5 mg/kg) in the 31-day murine mice model; NA=Not active; type: functional, organism-based; procedure, shortened: as §1
[3] = system: Staphylococcus aureus; assay: Minimum inhibitory dilution of medicated rat urine tested in vitro for antibacterial activity against Staphylococcus aureus; Equal to 1:2; type: functional
[4] = system: Mus musculus; assay: Antitubercular activity (3.1 mg/kg) in the 31-day murine mice model; NA=Not active; type: functional, organism-based; procedure, shortened: as §1
[5] = system: Mus musculus; assay: Antitubercular activity (25 mg/kg) in the 31-day murine mice model; NA=Not active; type: functional, organism-based; procedure, shortened: as §1
[6] = system: Proteus mirabilis; assay: Minimum inhibitory dilution of medicated rat urine tested in vitro for antibacterial activity against Proteus mirabilis; Less than 1:2; type: functional
[7] = system: Mus musculus; assay: Antitubercular activity (50 mg/kg) in the 31-day murine mice model; NA=Not active; type: functional, organism-based; procedure, shortened: as §1
[8] = system: Staphylococcus aureus; assay: In vitro minimum inhibitory concentration against Staphylococcus aureus; type: functional
Procedure, shortened: (§2)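 Compounds were dissolved in water, or in water with the minimum DMSO needed to keep them in solution, and tested by an established dilution method. A ">" prefix means the DMSO solvent blank was inhibitory at that level.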

[9] = system: Mus musculus; assay: Antitubercular activity (100 mg/kg) in the 31-day murine mice model; NA=Not active; type: functional, organism-based; procedure, shortened: as §1
[10] = system: Proteus mirabilis; assay: In vitro minimum inhibitory concentration against Proteus mirabilis; type: functional; procedure, shortened: as §2
[11] = system: Staphylococcus aureus; assay: Minimum inhibitory dilution of medicated rat urine tested in vitro for antibacterial activity against Staphylococcus aureus; Less than 1:2; type: functional
[12] = system: Proteus mirabilis; assay: Minimum inhibitory dilution of medicated rat urine tested in vitro for antibacterial activity against Proteus mirabilis; Equal to 1:192; type: functional
[13] = system: Staphylococcus aureus; assay: Minimum inhibitory dilution of medicated rat urine tested in vitro for antibacterial activity against Staphylococcus aureus; Equal to 1:128; type: functional
[14] = system: Staphylococcus aureus; assay: Minimum inhibitory dilution of medicated rat urine tested in vitro for antibacterial activity against Staphylococcus aureus; Equal to 1:4; type: functional
[15] = system: Proteus mirabilis; assay: Minimum inhibitory dilution of medicated rat urine tested in vitro for antibacterial activity against Proteus mirabilis; Equal to 1:8; type: functional
[16] = system: Staphylococcus aureus; assay: Minimum inhibitory dilution of medicated rat urine tested in vitro for antibacterial activity against Staphylococcus aureus; Equal to 1:16; type: functional
[17] = system: Staphylococcus aureus; assay: Minimum inhibitory dilution of medicated rat urine tested in vitro for antibacterial activity against Staphylococcus aureus; Equal to 1:8; type: functional
[18] = system: Mus musculus; assay: Antitubercular activity (12.5 mg/kg) in the 31-day murine mice model; type: functional; procedure, shortened: as §1
[19] = system: Proteus mirabilis; assay: Minimum inhibitory dilution of medicated rat urine tested in vitro for antibacterial activity against Proteus mirabilis; Equal to 1:32; type: functional
[20] = system: Mus musculus; assay: Antitubercular activity (3.1 mg/kg) in the 31-day murine mice model; type: functional; procedure, shortened: as §1
[21] = system: Mus musculus; assay: Antitubercular activity (6.25 mg/kg) in the 31-day murine mice model; type: functional; procedure, shortened: as §1
[22] = system: Mus musculus; assay: Antitubercular activity (100 mg/kg) in the 31-day murine mice model; type: functional; procedure, shortened: as §1
[23] = system: Mus musculus; assay: Antitubercular activity (25 mg/kg) in the 31-day murine mice model; type: functional; procedure, shortened: as §1
[24] = system: Mus musculus; assay: Antitubercular activity (50 mg/kg) in the 31-day murine mice model; type: functional; procedure, shortened: as §1
[25] = system: Proteus mirabilis; assay: Minimum inhibitory dilution of medicated rat urine tested in vitro for antibacterial activity against Proteus mirabilis; Equal to 1:128; type: functional
Procedure, shortened: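 Female Sprague-Dawley rats (160–200 g), in groups of three, got 50 mg/kg orally in 1.0% gum tragacanth (1 mL/100 g), with a second 50 mg/kg dose 8 h later. Pooled 24-h urine was centrifuged, ultrafiltered and stored at −20 °C. It was serially diluted twofold in tryptose phosphate broth with inoculum (18-h culture at OD 0.1, then 1:250) and incubated 18 h at 37 °C. MID is the highest dilution without visible growth.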

[26] = system: Proteus mirabilis; assay: Minimum inhibitory dilution of medicated rat urine tested in vitro for antibacterial activity against Proteus mirabilis; Equal to 1:4; type: functional
[27] = system: Staphylococcus aureus; assay: Minimum inhibitory dilution of medicated rat urine tested in vitro for antibacterial activity against Staphylococcus aureus; Equal to 1:32; type: functional
[28] = Staphylococcus aureus, read-out: MIC
[29] = Proteus mirabilis, read-out: MIC

Row | SMILES | MID [6] | MIC [8, 28] | MIC [10, 29] | MID [11] | other results
1 | CC(=O)Oc1ccc(N(C(C)=O)n2cccc2)cc1 | <0.5 | > 250 µg/mL | > 125 µg/mL |  | Survival [1]: inactive; Survival [2]: inactive; MID [3]: 0.5; Survival [4]: inactive; Survival [5]: inactive; Survival [7]: inactive; Survival [9]: inactive
2 | C1=CC(=Nn2cccc2)C=CC1=Nc1ccccc1 | <0.5 | > 62.5 µg/mL | > 62.5 µg/mL | <0.5 | 
3 | CC(C)(C)C1=CC(=Nn2cccc2)C=C(C(C)(C)C)C1=O | <0.5 | > 62.5 µg/mL | > 62.5 µg/mL | <0.5 | 
4 | c1ccc(Nn2cccc2)cc1 |  | 250 µg/mL (≈ 1580 µM) | > 125 µg/mL |  | MID [12]: 0.005208; MID [13]: 0.00781
5 | Cc1ccc(C(=O)Oc2ccc(Nn3cccc3)cc2)cc1 | < 0.5 | > 250 µg/mL | > 250 µg/mL |  | Survival [1]: inactive; Survival [2]: inactive; Survival [4]: inactive; Survival [5]: inactive; Survival [7]: inactive; MID [14]: 0.25; Survival [9]: inactive
6 | O=C(N[C@H](CO)[C@H](O)c1ccc([N+](=O)[O-])cc1)C(Cl)Cl [CHLORAMPHENICOL] |  | 3.9 µg/mL (≈ 12.1 µM) | > 62.5 µg/mL |  | MID [15]: 0.125; MID [16]: 0.0625
7 | Oc1ccc(Nn2cccc2)cc1O | <0.5 | ≤ 7.8 µg/mL | 62.5 µg/mL (≈ 329 µM) |  | MID [17]: 0.125
8 | O=Nc1ccc(Nn2cccc2)cc1 | <0.5 | 125 µg/mL (≈ 668 µM) | 250 µg/mL (≈ 1340 µM) | <0.5 | 
9 | [N-]=[N+]=NC1=CC(=O)C=C/C1=N/n1cccc1 | <0.5 | 125 µg/mL (≈ 586 µM) | > 250 µg/mL | <0.5 | 
10 | Oc1ccccc1Nn1cccc1 | <0.5 | ≤ 7.8 µg/mL | 15.6 µg/mL (≈ 89.6 µM) | <0.5 | 
11 | O=C1C=C/C(=N/n2cccc2)C(Cl)=C1 | <0.5 | 31.3 µg/mL (≈ 151 µM) | > 125 µg/mL | <0.5 | 
12 | C1=CC(=Nn2cccc2)C=CC1=Nn1cccc1 [AZAROLE] |  |  |  |  | Survival [18]: 80%; MID [19]: 0.03125; MID [17]: 0.125; Survival [20]: 70%; MIC [8]: >62.5 µg/mL; MIC [10]: >125 µg/mL; Survival [21]: 100%
13 | CC(=O)Oc1ccc(Nn2cccc2)cc1 | <0.5 | > 62.5 µg/mL | > 62.5 µg/mL |  | MID [16]: 0.0625
14 | Oc1ccc(Nn2cccc2)c2ccccc12 | < 0.5 | ≤ 7.8 µg/mL | 62.5 µg/mL (≈ 279 µM) |  | MID [14]: 0.25
15 | c1ccn(Nc2ccc(Nn3cccc3)cc2)c1 | <0.5 | 125 µg/mL (≈ 525 µM) | > 250 µg/mL | <0.5 | Survival [18]: 0%; Survival [22]: 0%; Survival [23]: 40%; Survival [24]: 0%; Survival [21]: 0%
16 | CCn1cc(C(=O)O)c(=O)c2ccc(C)nc21 [NALIDIXIC ACID] |  | 62.5 µg/mL (≈ 269 µM) | 15.6 µg/mL (≈ 67.2 µM) |  | MID [25]: 0.00781; MID [16]: 0.0625
17 | O=C1C=C/C(=N/n2cccc2)c2ccccc21 | <0.5 | 31.3 µg/mL (≈ 141 µM) | > 62.5 µg/mL |  | MID [3]: 0.5
18 | O=C1C=CC(=Nn2cccc2)C=C1 |  | ≤ 7.8 µg/mL | 62.5 µg/mL (≈ 363 µM) |  | Survival [18]: 100%; MID [26]: 0.25; Survival [23]: 100%; Survival [20]: 0%; Survival [24]: 100%; MID [27]: 0.03125; Survival [21]: 100%
